Source: PubChem
Shown are actives, neighbours in structure and some others; about 1.5% of the full set was active somewhere.
NR2E3 ag-1: NR2E3 agonists in two-hybrid cells, primary screen, cell-based, luminescence, CHO-S, Gal4-NCOR/VP16-NR2E3 | Photoreceptor-specific nuclear receptor (Homo sapiens), Q9Y5X4 | luciferase | inhibition of corepressor binding, % at 3.98 µM | hit rate 0.35% among 360,000;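 active means inhibition above the mean of all tested compounds plus 3 SD, cut at about 70% in these data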;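 further: higher means lower luciferase signal from less NR2E3 corepressor binding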
PG9 binder: binders of HIV-1 gp120 antibody PG9, primary screen, biochemical, TR-FRET; TR-FRET gp120-PG9 antibody binding; inhibition, % at 6.7 µM; hit rate 0.43% among 360,000; in the data active means inhibition above about 8.5%
Rev-erbA mod: modulators of Rev-erb alpha DNA binding, primary screen, biochemical, FITC-DNA, fluorescence polarization, uHTS; Nuclear receptor subfamily 1 group D member 1 (Homo sapiens), P20393; hit rate 0.79% among 370,000; activity, % at 10 µM; Rev-erbα–FITC-DNA binding, 90 min; AID 1259318, 2017;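 active means activity above about 14%, limit read from the data; passing the limit was not always enough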
Target sequence (P20393 whole entry, looked up): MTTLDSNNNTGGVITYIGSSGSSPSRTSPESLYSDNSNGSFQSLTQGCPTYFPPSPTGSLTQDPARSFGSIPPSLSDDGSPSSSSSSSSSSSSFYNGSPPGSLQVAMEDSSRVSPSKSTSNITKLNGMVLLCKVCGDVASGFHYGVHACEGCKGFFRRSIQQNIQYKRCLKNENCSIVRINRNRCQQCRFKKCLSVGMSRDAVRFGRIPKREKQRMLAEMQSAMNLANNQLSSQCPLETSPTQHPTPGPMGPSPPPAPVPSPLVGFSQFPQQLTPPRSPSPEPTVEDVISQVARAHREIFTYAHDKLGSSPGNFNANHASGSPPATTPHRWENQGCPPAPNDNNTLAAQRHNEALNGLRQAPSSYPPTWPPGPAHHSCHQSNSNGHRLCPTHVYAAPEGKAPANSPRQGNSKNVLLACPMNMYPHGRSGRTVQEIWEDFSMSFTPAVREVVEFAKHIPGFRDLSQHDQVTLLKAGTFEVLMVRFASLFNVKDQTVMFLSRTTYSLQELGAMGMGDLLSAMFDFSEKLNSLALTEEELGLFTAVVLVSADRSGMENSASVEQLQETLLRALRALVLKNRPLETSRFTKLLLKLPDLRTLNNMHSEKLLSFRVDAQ
NR2E3 ag-2: inhibitors of NR2E3-RetCOR corepressor binding, primary screen, NR2E3 agonist project, biochemical, TR-FRET, GST-NR2E3, biotin-RetCOR. Photoreceptor-specific nuclear receptor (Homo sapiens), Q9Y5X4. 1536-well. inhibition of corepressor binding, % at 4.78 µM. hit rate 0.12% among 320,000;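 active means percent inhibition above the cutoff of mean plus 3 SD of all tested compounds, set per screening campaign, cut at about 20% in these data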
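System: GST-tagged NR2E3 plus biotinylated RetCOR corepressor; Amount: 1.35 nM GST-tagged NR2E3 final; Dosing: single nominal compound dose of 4.8 µM; Schedule: 5 h incubation at 4 °C; Technique: TR-FRET with europium anti-GST and streptavidin-D2, 340 nm excitation; Controls: biotin wells as high control, 0.6% DMSO wells as low control.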
NR2E3 agonist cf: NR2E3 agonists, confirmation, biochemical, TR-FRET; cell-free NR2E3 corepressor release, 5 h; hit rate 39% among 360; shares compounds with NR2E3 ag-2; activation (reported as inhibition), % at 3.98 µM; in the data active means activation above about 20%
PPARg-NCOR2 ctr: agonists of PPARg-NCOR2 corepressor interaction, counter-screen for NR2E3 agonist project, biochemical, TR-FRET. shares compounds with NR2E3 ag-2. TR-FRET PPARg-NCOR2 coregulator interaction. inhibition, % at 3.98 µM. hit rate 45% among 360; in the data active means inhibition above about 20%
Of the large screens only hits and unclear results are named; the others gave an inactive call (follow-up assays come after a bar, where shown).

Cc1c(F)cccc1NC(=O)CCCCCC1NC(=O)NC1C (stereo not given)	NR2E3 ag-2 97.3 | NR2E3 agonist cf 88.7 | PPARg-NCOR2 ctr 92.2
COC(=O)c1ccc(Cn2ccc3ccc(-c4ccc5ccn(Cc6ccc(C(=O)OC)cc6)c5c4)cc32)cc1	none (no result: NR2E3 ag-1, PG9 binder, NR2E3 ag-2)
c1ccc(CCNc2ncnc3c2nnn3Cc2ccccc2)cc1	NR2E3 ag-2 22.2 | NR2E3 agonist cf inactive | PPARg-NCOR2 ctr inactive
O=C(CCCN1C(=O)/C(=C/c2ccccc2Cl)SC1=S)NNC(=O)c1ccccc1	none
O=C(CSc1nnc(-c2ccccn2)n1Cc1ccco1)Nc1ccc(Oc2ccccc2)cc1	none (no result: NR2E3 ag-1, PG9 binder, NR2E3 ag-2)
Cc1nnc(N2C(=O)C(=O)/C(=C(/O)c3ccc4c(c3)OCCO4)C2c2ccc(F)cc2)s1 (stereo not given)	none
CCSc1nnc(NC(=O)CCc2ccccc2)s1	NR2E3 ag-2 40.1 | NR2E3 agonist cf inactive | PPARg-NCOR2 ctr inactive
COCCN1C(=O)C(O)=C(C(=O)c2ccco2)C1c1cccc(Oc2ccccc2)c1 (stereo not given)	NR2E3 ag-2 22.6 | NR2E3 agonist cf inactive | PPARg-NCOR2 ctr 28.1
COc1ccc(CCN2C(=O)C(O)=C(C(=O)c3ccco3)C2c2cccs2)cc1OC (stereo not given)	NR2E3 ag-2 23.8 | NR2E3 agonist cf inactive | PPARg-NCOR2 ctr inactive
Fc1ccc(NC2CCC23CCC(c2ccccc2)CC3)cc1C(F)(F)F (stereo not given)	none (no result: NR2E3 ag-1, PG9 binder, NR2E3 ag-2)
CN(CC(=O)Nc1cccc(F)c1)C(=O)c1ccc(-c2cccc(C(F)(F)F)c2)o1	none
COC(=O)Cn1c(=NC(=O)c2cc(-c3cccs3)nc3ccccc23)sc2cc(S(N)(=O)=O)ccc21	none
CC1NC(=O)NC1CCCCCC(=O)Nc1ccc(F)cc1 (stereo not given)	NR2E3 ag-2 85.6 | NR2E3 agonist cf 89.3 | PPARg-NCOR2 ctr 90.4
N#Cc1cc2c(nc1SCC(N)=O)CCCCC2	none
O=C(C1=C(O)C(=O)N(CCN2CCOCC2)C1c1ccc(Cl)cc1)c1cc2ccccc2o1 (stereo not given)	NR2E3 ag-2 20.0 | NR2E3 agonist cf 25.7 | PPARg-NCOR2 ctr 23.3
O=C(CSc1nc2ccc(Cl)cc2[nH]1)Nc1ccc2c(c1)CCC2	NR2E3 ag-2 32.3 | NR2E3 agonist cf inactive | PPARg-NCOR2 ctr inactive
Cc1ccccc1OCCn1cc(C(=S)N2CCCC2)c2ccccc21	none
CN(C)CCN1C(=O)C(O)=C(C(=O)c2cc3ccccc3o2)C1c1ccccn1 (stereo not given)	NR2E3 ag-2 26.8 (no result: NR2E3 ag-1, PG9 binder, Rev-erbA mod) | NR2E3 agonist cf inactive | PPARg-NCOR2 ctr inactive
Cc1ccc(-c2cc(C(=O)NN=Cc3c4ccccc4cc4ccccc34)[nH]n2)cc1C	none (no result: NR2E3 ag-1, PG9 binder, NR2E3 ag-2)
COc1ccccc1Nc1nc2ccc(C)cc2cc1C#N	none
